HTR2A ag: mouse Htr2a agonists via beta-arrestin recruitment, primary screen, cell-based, luminescence. 5-hydroxytryptamine receptor 2A (Mus musculus), P35363. CHO-K1 mHTR2A beta-arrestin complementation; percent of 30 µM serotonin response. activation, % at 7.6 µM. 360,000 compounds, 0.66% hits;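 active = activation above a run cutoff, the mean activation of all tested compounds plus 3 SD, cut at about 14% in these data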
Target sequence (P35363 whole entry, looked up): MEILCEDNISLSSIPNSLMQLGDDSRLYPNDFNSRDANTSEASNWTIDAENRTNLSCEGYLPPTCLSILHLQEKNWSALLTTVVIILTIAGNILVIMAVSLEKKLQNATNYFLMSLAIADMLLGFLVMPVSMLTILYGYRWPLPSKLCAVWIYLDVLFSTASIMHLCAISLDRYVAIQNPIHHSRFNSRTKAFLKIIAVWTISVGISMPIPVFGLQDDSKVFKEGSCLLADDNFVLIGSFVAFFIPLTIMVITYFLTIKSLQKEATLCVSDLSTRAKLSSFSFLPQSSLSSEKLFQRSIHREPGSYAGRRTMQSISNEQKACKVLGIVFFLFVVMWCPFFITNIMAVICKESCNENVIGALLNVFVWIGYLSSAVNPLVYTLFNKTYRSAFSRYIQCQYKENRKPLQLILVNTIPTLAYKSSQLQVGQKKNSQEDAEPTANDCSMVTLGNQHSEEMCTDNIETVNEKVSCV
PP1 inh: PP1-alpha phosphatase inhibitors, primary screen, counter-screen for PP5 inhibitor project, biochemical, fluorescence, OMFP substrate, single point; Serine/threonine-protein phosphatase PP1-alpha catalytic subunit (Homo sapiens), P62136; purified PP1alpha; inhibition, % at 6.7 µM; 320,000 compounds, 0.9% hits; AID 2235, 2010;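 active = inhibition above the mean inhibition of all tested compounds plus 3 SD, computed separately for each screening campaign, cut at about 15% in these data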
GASC-1 inh: inhibitors of GASC-1 histone demethylase, primary screen, biochemical, fluorescence, DELFIA europium; Lysine-specific demethylase 4C (Homo sapiens), Q9H3R0; GST-JMJD2C(1-420) H3K9me3 demethylation; inhibition, % at 2.35 µM; 330,000 compounds, 0.069% hits; AID 2099, 2009;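 active = more than half of a compound's replicate wells show inhibition beyond 50%, single wells judged on their own value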;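 note: signal counts dimethyl H3K9 product captured on neutravidin plate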
PP5 inh: PP5 phosphatase inhibitors, primary screen, biochemical, fluorescence; Serine/threonine-protein phosphatase 5 (Homo sapiens), P53041; AID 1987, 2009; 320,000 compounds, 0.18% hits; purified PP5c, OMFP substrate fluorescence; inhibition, % at 6.7 µM;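 active = inhibition above the campaign's mean inhibition across all tested compounds plus 3 SD, cut at about 9.5% in these data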
T cell HTS: modulators of CD8 T cell-vesicle binding, primary screen, mouse 2C CD8+ T cells, flow cytometry; AID 2052, 2009; response (vesicle binding), % at 7 µM; 2C CD8+ T cell-vesicle binding; active compounds read low; 330,000 compounds, 0.068% hits;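 active = response, share of CD8 T cells binding vesicles, and their 90th percentile fluorescence all below set limits, cut at about 80% in these data, passing the limit was not always enough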;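 note: values below 100% mean blocked vesicle binding to the CD8+ T cells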
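Read-out – percent CD8+ FL2 mean versus row control · System – murine 2C transgenic CD8+ T lymphocytes · Times – 1.5 h cell–vesicle binding at 37 °C, then 20 min icy labelling · Control set – naked vesicles low, QL9 vesicles with vehicle high · Detection – cytometric PE anti-B7-1 and Alexa647 anti-CD8 signals after 1% paraformaldehyde fixation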
PP1 inh confirm: PP1 phosphatase inhibitors, confirmation, biochemical, fluorescence, OMFP substrate, triplicate; shares compounds with PP1 inh; purified PP1alpha; inhibition, % at 6.7 µM; 1,900 compounds, 52% hits; AID 2358, 2010;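 active = mean PP1 inhibition above a set limit taken from the earlier primary screen, cut at about 15% in these data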
PP5 inh counter: PP5 phosphatase inhibition by PP1 hits, confirmation, counter-screen for PP1 inhibitor project, biochemical, fluorescence, triplicate; purified PP5c, OMFP fluorescence; inhibition, % at 6.7 µM; shares compounds with PP1 inh; 1,900 compounds, 4% hits;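 active = mean PP5 inhibition over triplicate wells above about 9.5% taken from the earlier PP1 screen, limit read from the data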
Hits are given with their value; 0 = inactive; - = no result given. In the library only some 1.7% were active in any assay of this set; here they are far more common.

SMILES	HTR2A ag	PP1 inh	GASC-1 inh	PP5 inh	T cell HTS	PP1 inh confirm	PP5 inh counter
O=C(c1ccco1)N1CCN(Cc2cccnc2)CC1	0	0	0	0	0	-	-
COc1ccc(-n2nc(C(=O)NCC(=O)N3CCCC(C)C3)c3ccccc3c2=O)cc1 (configuration not stated)	0	0	0	0	0	-	-
CCc1nnc(NS(=O)(=O)c2ccc(NC(=S)NC(=O)/C=C/c3ccc(F)cc3)cc2)s1	0	19.6	0	0	0	0	0
COc1ccc(NC(=O)Nc2cc(C(C)(C)C)on2)cc1OC	0	0	0	0	0	-	-
CSc1nc2c(=S)[nH]c(=S)[nH]c2s1	0	-	-	-	-	-	-
CCN(CC(=O)Nc1c(F)cccc1F)C(=O)/C=C/c1ccc2ccccc2n1	0	22	0	0	0	0	0
CC1CCCN(S(=O)(=O)c2ccc(C(=O)Nc3nnc(-c4ccccn4)o3)cc2)C1 (configuration not stated)	0	18.2	0	0	0	15.2	0
CCn1cc(C(=O)O)c(=O)c2cc(F)c(N3CCN(S(=O)(=O)c4ccc5c(c4)OCCO5)CC3)cc21	0	0	0	0	0	-	-
C[C@]12c3[nH]c4ccccc4c3CCN1C(=O)C(CC(=O)NCc1cccc(C(F)(F)F)c1)C[C@@H]2C(=O)N1CCOCC1 (some centres not stated)	0	-	0	-	0	-	-
O=C(Nc1cccnc1)c1cc(-c2ccccc2)on1	0	0	0	0	0	-	-
NC(=O)C1CCN(CC(=O)Nc2ccc3c(c2)OCCO3)CC1	0	-	0	-	0	-	-
O=C(CSc1cn(CCNC(=O)c2ccc3ccccc3c2)c2ccccc12)NCc1ccco1	0	17.8	0	0	0	0	0
Oc1ccccc1C(Nc1nccs1)c1ccc2cccnc2c1O (configuration not stated)	0	23	0	0	0	20	0
Cc1ccc2nc(-c3ccccc3O)c(Nc3ccc4c(c3)OCCO4)n2c1	0	0	0	0	0	-	-
O=C(Nc1nc(-c2ccccn2)cs1)C1COc2ccccc2O1 (configuration not stated)	0	29	0	0	0	41	0
CC(C)CC(=O)[C@@H](O)Cc1ccc(O)cc1	0	-	-	-	-	-	-
Cc1cc(C)c(C(=O)OCc2csc(CC(=O)Nc3ccccc3C)n2)c(C)c1	0	20	0	0	0	0	0
COc1ccc(C2=NN(c3ccccc3)C(c3cn(CCC(=O)O)nc3-c3ccccc3)C2)cc1 (configuration not stated)	0	24	0	0	0	0	0
CN(C)C(=O)N1CCN(C(=O)c2ccco2)CC1	0	0	0	0	0	-	-
Cc1ccc(-n2nc3ccc(NC(=O)/C=C/c4ccco4)cc3n2)cc1	0	19	0	0	0	0	0
COc1cccc(N=Nc2ccc3cccnc3c2O)c1	0	31	0	0	0	25	0
CCCCCCSc1cc(-c2nc3cc(C)ccn3c2NCCCC)ccc1OC	0	26	0	0	0	0	0
CSCCC(NC(=O)COc1ccccc1)C(=O)OCCOc1ccc(C)cc1 (configuration not stated)	0	0	0	0	0	-	-
CC(C)(C)OC(=O)N[C@@H](CCCCNC(=O)OCc1ccccc1)c1nnc([C@H](CCCCNC(=O)OCc2ccccc2)NC(=O)OC(C)(C)C)o1	0	23	0	0	0	0	0
CC(=O)c1sc2c(c1OC(=O)c1ccc(Cl)cc1Cl)c(=O)n(-c1ccccc1)c(=S)n2-c1ccccc1	0	38.0	0	0	0	0	0
SMILES	HTR2A ag	PP1 inh	GASC-1 inh	PP5 inh	T cell HTS	PP1 inh confirm	PP5 inh counter
Cn1cc(C(=O)c2ccc(Cl)cc2Cl)cc1C(=O)N/N=C(\N)COc1ccc(F)cc1	0	0	0	0	0	-	-
O=C(CCNC(=O)c1ccco1)NNC(=O)c1ccc(Br)cc1	0	-	-	-	-	-	-
Cc1cc(NC(c2ccc(Cl)cc2)c2ccc3cccnc3c2O)no1 (configuration not stated)	0	22	0	0	0	15	0
Cc1ccc(C)c(N2CCN(C(=O)c3ccc(Cn4c(=S)[nH]c5ccc(N6CCOCC6)cc5c4=O)cc3)CC2)c1	0	30	0	0	0	0	0
CCOC(=O)c1sc(N2C(=O)C(O)=C(C(=O)c3ccco3)C2c2cccc(Cl)c2)nc1C (configuration not stated)	0	27	0	0	0	17	0
Cc1ccc(C(C)(C)C)cc1S(=O)(=O)N1CCC(C(=O)N2CCN(c3ccc(O)cc3)CC2)CC1	0	0	0	0	0	-	-
CCn1cc(C(=O)NCc2ccco2)c(=O)c2cc(F)c(N3CCN(C(=O)c4ccco4)CC3)cc21	0	18	0	0	0	0	0
O=C(Nc1nnc(C2CC2)o1)c1ccc(S(=O)(=O)N2CCc3ccccc3C2)cc1	0	30.1	0	0	0	31.0	0
O=C(CN1C(=O)NC2(CCCCC2)C1=O)N1CCN(S(=O)(=O)c2cccc(F)c2)CC1	0	0	0	0	0	-	-
O=C(Nc1nnc(-c2ccccc2)o1)c1nc2ccccc2s1	0	25	0	0	0	28	0
CCOC(=O)c1sc(N2C(=O)C(O)=C(C(=O)c3ccco3)C2c2cccc([N+](=O)[O-])c2)nc1C (configuration not stated)	0	39	0	0	0	45	0
CCOc1ccc(C(=O)N/N=C/c2ccc(-c3ccc(S(=O)(=O)Nc4ncccn4)cc3)o2)cc1	0	0	0	0	0	-	-
CCN(CC)CCN1C(=O)C(=O)/C(=C(/O)c2c(C)[nH]c(C(=O)OC)c2C)C1c1ccc(C)o1 (configuration not stated)	0	0	0	0	0	-	-
O=c1cc(-c2c(O)c3ccccc3n(Cc3ccccc3)c2=O)[nH][nH]1	0	29	0	0	0	0	0
CC1=C(C(=O)Nc2ccccc2)C(c2ccco2)C(C#N)=C(SCc2ccccc2)N1 (configuration not stated)	-	23	0	0	0	0	0
COc1cccc(OC)c1OCC(O)CN1CCN(c2ccccc2)CC1 (configuration not stated)	0	0	0	0	0	-	-
Cc1cccc(N(Cc2ccccc2)C(=O)c2ccc(C)c(S(=O)(=O)N3CCOCC3)c2)c1	0	0	0	0	0	-	-
CCc1nc2c(OCc3ccc(F)cc3)cccn2c1N(C)C(=O)C(C)C	0	-	-	-	-	-	-
COc1ccc(C(CCN2CCCC(C)C2)c2c(OC)cc(OC)c3c2OC(=O)CC3c2cc(OC)c(OC)c(OC)c2)cc1 (configuration not stated)	0	0	0	0	-	-	-
